In ChEMBL document CHEMBL2069263, “Synthesis and characterization of quinoline-based thiosemicarbazones and correlation of cellular iron-binding efficacy to anti-tumor efficacy” (Bioorg Med Chem Lett, 2012):
Active and inactive are the calls of the source. No cut-off for these calls is given here.

Tests used:
[1] = test system: SK-N-MC; assay: Antiproliferative activity against human SK-N-MC cells after 72 hrs by MTT assay; format: functional, cell-based
Outline: (§1)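 Cells (SK-N-MC neuroepithelioma, HCT116 colon cancer p53+/+ or p53−/−, normal human dermal fibroblasts) were exposed to compounds for 72 h and proliferation was measured by standard methods. IC50 is reported as mean ± SD of three experiments.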

[2] = test system: HCT-116; assay: Antiproliferative activity against p53-deficient human HCT116 cells after 72 hrs by MTT assay; format: functional, cell-based; settings: HCT-116, 72 h; outline: as §1
[3] = test system: HCT-116; assay: Antiproliferative activity against human HCT116 cells expressing p53 after 72 hrs by MTT assay; format: functional, cell-based; settings: HCT-116, 72 h; outline: as §1
[4] = test system: NHDF; assay: Antiproliferative activity against human NHDF cells after 72 hrs by MTT assay; format: cell-based; outline: as §1
[5] = test system: SK-N-MC; assay: Iron chelation activity in human SK-N-MC cells assessed as inhibition of 59Fe uptake from transferrin complex at 25 uM after 3 hrs by gamma scintillation counting relative to control; format: functional; design: scale not given: the % may be the effect or the level left
Outline: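 SK-N-MC cells were incubated with 59Fe-transferrin, with or without chelator, for 3 h at 37 °C and washed 4 times with ice-cold PBS. Internalized 59Fe was taken as the pronase-resistant fraction after pronase (1 mg/mL, 30 min, 4 °C) and counted by γ-scintillation. Uptake is expressed relative to control, mean ± SD of three experiments.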

[6] = Therapeutic index, ratio of IC50 for human NHDF cells to IC50 for human SK-N-MC cells; format: cell-based; settings: NHDF cells and SK-N-MC cells, read-out: Ratio IC50
Outline: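 Ratio of NHDF IC50 to SK-N-MC IC50. Both IC50s come from anti-proliferative assays after a 72 h incubation with the chelator. Each IC50 is the mean ± SD of three experiments.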

[7] = test system: SK-N-MC; assay: Iron chelation activity in human SK-N-MC cells assessed as cellular 59Fe released at 25 uM incubated for 3 hrs post 59Fe-transferrin-labeling by gamma scintillation counting; format: functional
Outline: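 SK-N-MC cells were prelabeled with 59Fe-transferrin for 3 h at 37 °C and washed 4 times with ice-cold PBS. They were then reincubated for 3 h at 37 °C with or without chelator. Released 59Fe was counted by scintillation counting. Results are mean ± SD of three experiments.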

[8] = test system: HCT-116; assay: Antiproliferative activity against human HCT116 cells expressing p53 assessed as cell survival at 1 nM after 9 days by clonogenic assay relative to control; format: functional
[9] = test system: HCT-116; assay: Antiproliferative activity against human HCT116 cells expressing p53 assessed as cell survival at 5 nM after 9 days by clonogenic assay relative to control; format: functional
[10] = test system: HCT-116; assay: Antiproliferative activity against human HCT116 cells expressing p53 assessed as cell survival at 0.5 nM after 9 days by clonogenic assay relative to control; format: functional
[11] = test system: HCT-116; assay: Antiproliferative activity against human HCT116 cells expressing p53 assessed as cell survival at 20 uM after 9 days by clonogenic assay relative to control; format: functional
[12] = test system: HCT-116; assay: Antiproliferative activity against p53-deficient human HCT116 cells assessed as cell survival at 20 uM after 9 days by clonogenic assay relative to control; format: functional
[13] = test system: HCT-116; assay: Antiproliferative activity against human HCT116 cells expressing p53 assessed as cell survival at 25 uM after 9 days by clonogenic assay relative to control; format: functional
[14] = test system: HCT-116; assay: Antiproliferative activity against p53-deficient human HCT116 cells assessed as cell survival at 25 uM after 9 days by clonogenic assay relative to control; format: functional
[15] = test system: HCT-116; assay: Antiproliferative activity against human HCT116 cells expressing p53 assessed as cell survival at 30 uM after 9 days by clonogenic assay relative to control; format: functional
[16] = test system: HCT-116; assay: Antiproliferative activity against p53-deficient human HCT116 cells assessed as cell survival at 30 uM after 9 days by clonogenic assay relative to control; format: functional
[17] = test system: HCT-116; assay: Antiproliferative activity against human HCT116 cells expressing p53 assessed as cell survival at 40 uM after 9 days by clonogenic assay relative to control; format: functional
[18] = test system: HCT-116; assay: Antiproliferative activity against p53-deficient human HCT116 cells assessed as cell survival at 40 uM after 9 days by clonogenic assay relative to control; format: functional
[19] = test system: HCT-116; assay: Antiproliferative activity against human HCT116 cells expressing p53 assessed as cell survival at 50 uM after 9 days by clonogenic assay relative to control; format: functional
[20] = test system: HCT-116; assay: Antiproliferative activity against p53-deficient human HCT116 cells assessed as cell survival at 50 uM after 9 days by clonogenic assay relative to control; format: functional

Row | SMILES | IC50 [1] | IC50 [2] | IC50 [3] | IC50 [4] | Activity [5] | Activity [7] | other results
1 | O=C(N/N=C/c1c(O)ccc2ccccc12)c1ccncc1 | 1.3 µM | – | – | – | – | – | –
2 | Oc1ccc2cccnc2c1/C=N/NC(=S)Nc1ccccc1 | 1.63 µM | 18.6 µM | 16.3 µM | 14.9 µM | 49% | – | –
3 | CN(C)C(=S)N/N=C/c1c(O)ccc2cccnc12 | 0.11 µM | > 25 µM | 20.8 µM | 14.9 µM | 18% | 33% | selectivity ratio [6]: 131
4 | S=C(N/N=C/c1ccc2ccccc2n1)Nc1ccccc1 | > 12.5 µM | 21.4 µM | 22.3 µM | – | – | inactive | –
5 | CN(C)C(=S)NN=C(c1ccccn1)c1ccccn1 | 0.014 µM | 0.005 µM | 0.002 µM | 15.4 µM | – | – | fold change (FC) [8]: 0.8541; fold change (FC) [9]: 0.1922; fold change (FC) [10]: 1.0629
6 | CN(C)C(=S)N/N=C/c1ccc2ccccc2n1 | 0.81 µM | 0.37 µM | 4.86 µM | 11.7 µM | 49% | – | selectivity ratio [6]: 14
7 | CNC(=S)N/N=C/c1ccc2ccccc2n1 | > 12.5 µM | > 25 µM | > 25 µM | – | 49% | – | –
8 | CNC(=S)N/N=C/c1c(O)ccc2cccnc12 | 0.62 µM | 8.06 µM | > 25 µM | > 25 µM | 45% | 33% | fold change (FC) [11]: 0.05; fold change (FC) [12]: 0.06; fold change (FC) [13]: 0.041; fold change (FC) [14]: 0.034; fold change (FC) [15]: 0.039; fold change (FC) [16]: 0.012; fold change (FC) [17]: 0.014; fold change (FC) [18]: 0.004; fold change (FC) [19]: 0; fold change (FC) [20]: 0
9 | CCNC(=S)N/N=C/c1c(O)ccc2cccnc12 | 0.19 µM | > 25 µM | > 25 µM | > 25 µM | 24% | 33% | –
10 | CN(C)C(=S)N/N=C(/c1ccccc1)c1ccccn1 | – | – | – | – | – | – | fold change (FC) [8]: 0.1273; fold change (FC) [10]: 0.6762
11 | CCNC(=S)N/N=C/c1ccc2ccccc2n1 | > 12.5 µM | 19.6 µM | 23.2 µM | – | 49% | – | –
12 | CCNC(=S)N/N=C/c1ccc2cccc(O)c2n1 | > 12.5 µM | 3.15 µM | 2.62 µM | > 25 µM | 49% | inactive | –
13 | CN(C)C(=S)N/N=C/c1ccc2cccc(O)c2n1 | 9.69 µM | 0.27 µM | > 15 µM | 15.8 µM | 14% | 33% | –
14 | CNC(=S)N/N=C/c1ccc2cccc(O)c2n1 | > 12.5 µM | 2.17 µM | 1.71 µM | > 25 µM | 49% | inactive | –
15 | CC(=O)N(O)CCCCCNC(=O)CCC(=O)N(O)CCCCCNC(=O)CCC(=O)N(O)CCCCCN [DEFEROXAMINE] | 12.5 µM | – | – | – | – | – | –
16 | Oc1cccc2ccc(/C=N/NC(=S)Nc3ccccc3)nc12 | > 12.5 µM | 20.9 µM | 25 µM | – | 49% | inactive | –
